# Data as given in ChEMBL document CHEMBL1122551, “Bis(m-nitrophenyl) and bis(p-nitrophenyl) esters and the phosphorodiamidate of thymidine 5'-phosphate as potential sources of intracellular thymidine 5'-phosphate in mouse cells in culture” (J Med Chem, 1984).
# Assays:
# [1] = Time for hydrolysis of half the starting material was studied at a temperature of 27 degrees celsius and aqueous 50 mM phosphate + 10 % p-dioxane (pH 7.6) as medium; format: ADME; settings: phosphate buffer with 10% p-dioxane
# In short: (§1)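 Hydrolysis in aqueous 50 mM potassium phosphate, pH 7.6, starting at 0.05 mM substrate. Nitrophenol release was followed spectrophotometrically at 400 nm. Half-life is the time for hydrolysis of half the starting material.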
# [2] = Time for hydrolysis of half the starting material was studied at a temperature of 23 degrees celsius and aqueous 50 mM phosphate + 10 % p-dioxane (pH 7.6) as medium; format: ADME, Rattus norvegicus; settings: phosphate buffer with 10% p-dioxane; in short: as §1
# [3] = tested on: LM; assay: Rate of incorporation of [3H]- into DNA fraction of mouse LM(TK-) cells after 19h of pre-incubation, expressed as cpm 1/(10e6 cells) 1/h; format: functional
# In short: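 LM(TK-) thymidine-kinase-deficient mouse fibroblasts in DMEM with 10% FBS at 37 °C in 5% CO2. Cells were exposed to [methyl-3H]-labeled compound at 0.9 μM and 1 μCi/mL (0.5% EtOH) for 19 h. Acid-insoluble 3H was counted on CCl3CO2H-washed filters. Rate was expressed per 10^6 cells per hour, using Coulter counts.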
# [4] = Time for hydrolysis of half the starting material was studied at a temperature of 37 degrees celsius and aqueous 50 mM phosphate + 10 % p-dioxane (pH 7.6) as medium(d=no hydrolysis after 72 h); format: ADME; settings: phosphate buffer with 10% p-dioxane
# [5] = Time for hydrolysis of half the starting material was studied at a temperature of 37 degrees celsius and aqueous 50 mM phosphate (pH 6) as medium; format: ADME; settings: phosphate buffer
# In short: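 Stability in 50 mM potassium phosphate at pH 7.6 or 6.0, 37 °C, followed by paper electrophoresis for up to 72 h. Half-life is the time for hydrolysis of half the starting material.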
# [6] = Time for hydrolysis of half the starting material was studied at a temperature of 27 degrees celsius and aqueous 50 mM phosphate (pH 7.6) as medium.; format: ADME; settings: phosphate buffer; in short: as §1
# [7] = tested on: LM; assay: Rate of incorporation of [3H]-into DNA fraction of mouse LM(TK-) cells after 2 hr of pre-incubation, expressed as cpm 1/(10e6 cells) 1/h; format: functional
# In short: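 LM(TK⁻) mouse L fibroblasts (thymidine-kinase deficient) in DMEM with 10% FBS, 37 °C, 5% CO2. Seeded in 6-cm dishes and grown overnight. Medium replaced with 0.017 μM [1',2',5-³H]-2'-deoxycytidine at 1 μCi/mL, 0.5% EtOH, for 2 h. Cells trypsinized, filter-collected, washed with 5% CCl3CO2H and 70% ethanol, then scintillation-counted. Zero-time blanks taken; cells per dish counted by Coulter.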
compound,measurement,setting,value
CCOP(=O)(Oc1ccc([N+](=O)[O-])cc1)Oc1ccc([N+](=O)[O-])cc1,half-life,[1],2 h
Cc1cn([C@H]2C[C@H](O)[C@@H](COP(=O)(Oc3cccc([N+](=O)[O-])c3)Oc3cccc([N+](=O)[O-])c3)O2)c(=O)[nH]c1=O,half-life,[2],4.75 h
same,Activity,[3],18.1
Cc1cn([C@H]2C[C@H](O)[C@@H](COP(N)(N)=O)O2)c(=O)[nH]c1=O,half-life,[4],> 72 h
same,half-life,[5],> 72 h
Cc1cn([C@H]2C[C@H](O)[C@@H](COP(=O)(Oc3ccc([N+](=O)[O-])cc3)Oc3ccc([N+](=O)[O-])cc3)O2)c(=O)[nH]c1=O,half-life,[6],0.83 h
same,half-life,[1],0.58 h
Cc1cn([C@H]2C[C@H](O)[C@@H](COP(=O)(O)Oc3cccc([N+](=O)[O-])c3)O2)c(=O)[nH]c1=O,Activity,[3],37.6
Nc1ccn([C@H]2C[C@H](O)[C@@H](CO)O2)c(=O)n1 [DOXECITINE],Activity,[7],21960
Cc1cn([C@H]2C[C@H](O)[C@@H](CO)O2)c(=O)[nH]c1=O [DOXRIBTIMINE],Activity,[3],53
